Active and inactive are the calls of the source. No cut-off for these calls is given here.
Experiments:
[1] = biological target: T1, Peroxisome proliferator-activated receptor alpha (Homo sapiens) (UniProt Q07869); assay: Displacement of [3H]-[…] from PPARalpha (unknown origin) expressed in baculovirus infected Sf9 insect cells upto 30 uM measured after 10 hrs by microbeta scintillation counting analysis; conditions: dose microM <=30, time 10.0 hrs
T1 sequence (whole entry): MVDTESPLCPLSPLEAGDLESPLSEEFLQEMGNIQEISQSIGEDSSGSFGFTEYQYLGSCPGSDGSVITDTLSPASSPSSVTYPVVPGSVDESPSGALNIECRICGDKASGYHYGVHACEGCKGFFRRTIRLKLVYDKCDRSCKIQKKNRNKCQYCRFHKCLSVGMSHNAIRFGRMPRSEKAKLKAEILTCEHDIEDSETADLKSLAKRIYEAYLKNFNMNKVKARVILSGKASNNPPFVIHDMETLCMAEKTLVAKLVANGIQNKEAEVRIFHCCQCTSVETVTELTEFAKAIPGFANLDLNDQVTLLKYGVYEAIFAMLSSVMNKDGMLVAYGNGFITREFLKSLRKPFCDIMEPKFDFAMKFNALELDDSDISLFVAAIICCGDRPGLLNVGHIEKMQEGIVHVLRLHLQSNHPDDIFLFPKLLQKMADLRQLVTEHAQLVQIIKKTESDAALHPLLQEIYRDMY
Procedure, shortened: (§1)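 Scintillation proximity assay. Sf9 lysates with baculovirus-expressed PPARα (0.3 μg), PPARδ (0.5 μg) or PPARγ (1.25 μg), each with RXRα, were bound via biotinylated DR2 oligo (0.126 nM) to streptavidin yttrium silicate beads. Buffer was HEPES pH 7.8 with KCl, MgCl2, DTT, CHAPS, 14% glycerol and salmon sperm DNA. A 3H reference agonist ligand was used, with 11 compound concentrations, for 10 h. Nonspecific binding was defined with 10000 nM unlabeled reference. Ki was derived from IC50.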

Mus musculus = assay: Hypoglycemic activity in Balb/c mouse assessed as effective dose causing reduction in blood glucose level administered orally 60 mins prior to glucose challenge measured for 60 mins by IPGTT; assay type: functional; conditions: po, 1 h
[2] = biological target: Free fatty acid receptor 1 (Mus musculus, UniProt Q76JU9); assay: Agonist activity at Prolink-tagged mouse GPR40 fused with EA-tagged beta-arrestin expressed in human U2OS cells assessed as induction of beta-arrestin recruitment measured after 90 mins by beta-galactosidase based PathHunter assay; assay type: cell-based
Procedure, shortened: (§2)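 PathHunter β-gal complementation. Cells were incubated overnight at 5000/well in medium with 1% heat-inactivated FBS. Compound was added as a 20-point 2-fold series from a top final of 100 μM (1% DMSO) for 90 min at 37 °C, followed by detection reagents and chemiluminescence read after 1 h at rt.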

[3] = biological target: T2, Peroxisome proliferator-activated receptor delta (Homo sapiens) (UniProt Q03181); assay: Displacement of [3H]-[…] from PPARdelta (unknown origin) expressed in baculovirus infected Sf9 insect cells upto 30 uM measured after 10 hrs by microbeta scintillation counting analysis; conditions: dose microM <=30, time 10.0 hrs; procedure, shortened: as §1
T2 sequence (whole entry): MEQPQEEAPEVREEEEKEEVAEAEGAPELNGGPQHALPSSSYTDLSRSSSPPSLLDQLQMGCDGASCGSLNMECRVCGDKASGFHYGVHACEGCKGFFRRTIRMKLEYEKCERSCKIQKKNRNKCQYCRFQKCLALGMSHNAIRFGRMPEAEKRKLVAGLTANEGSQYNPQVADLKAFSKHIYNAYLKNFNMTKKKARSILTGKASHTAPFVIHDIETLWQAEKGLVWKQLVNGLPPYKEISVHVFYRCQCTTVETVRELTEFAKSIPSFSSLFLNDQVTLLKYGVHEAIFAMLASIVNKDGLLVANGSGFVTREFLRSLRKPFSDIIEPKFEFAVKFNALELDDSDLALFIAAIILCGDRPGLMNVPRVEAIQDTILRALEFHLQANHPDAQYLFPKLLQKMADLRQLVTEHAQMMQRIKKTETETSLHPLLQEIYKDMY

[4] = biological target: T3, Free fatty acid receptor 1 (Homo sapiens, UniProt O14842); assay: (§3) Displacement of [3H]-(S)-2-(6-((2',6'-dimethyl-4'-(3-(methylsulfonyl)propoxy)biphenyl-3-yl)methoxy)-2,3-dihydrobenzofuran-3-yl)acetic acid from human recombinant full-length GPR40 expressed in human HEK293 cell membrane assessed as residence time by radioligand competitive assay; assay type: cell membranes; conditions: filed as agonist
Procedure, shortened: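 Residence time came from competitive association kinetics. [3H]-radioligand binding to human GPR40 HEK293 membranes (5 μg, rt, Tris/Ca/Mg/0.1% BSA buffer) was measured at time points over 0–3 h, with and without several concentrations of unlabeled test compound. Fits used association and dissociation rates of the radioligand from independent kinetic experiments.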

[5] = Protein binding in plasma (unknown origin) by equilibrium dialysis method; assay type: ADME, cell-free; conditions: human, read-out: PPB
Procedure, shortened: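 Plasma protein binding measured by equilibrium dialysis.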

[6] = biological target: Free fatty acid receptor 1 (Rattus norvegicus) (UniProt Q8K3T4); assay: Agonist activity at Prolink-tagged rat GPR40 fused with EA-tagged beta-arrestin expressed in human U2OS cells assessed as induction of beta-arrestin recruitment measured after 90 mins by beta-galactosidase based PathHunter assay relative to control; assay type: cell-based; conditions: filed as agonist; procedure, shortened: as §2
[7] = Dissociation constant, pKa1 of compound by potentiometric method; assay type: physicochemical
Procedure, shortened: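 pKa values measured potentiometrically.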

[8] = biological target: T3, Free fatty acid receptor 1; assay: as §3, with “dissociation constant measured after 2 hrs” for “residence time”; assay type: cell membranes
[9] = biological target: Free fatty acid receptor 1 (Rattus norvegicus) (UniProt Q8K3T4); assay: Agonist activity at GPR40 in Sprague-Dawley rat pancreatic islets assessed as induction of glucose-mediated insulin secretion measured after 90 mins in EBSS buffer by ELISA; assay type: tissue-based; conditions: Pancreatic islet
Procedure, shortened: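 Glucose-dependent insulin secretion in mouse MIN6 cells or rat islet cells, scored as secretion above the glucose-alone level.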

[10] = biological target: T4, Peroxisome proliferator-activated receptor gamma (Homo sapiens) (UniProt P37231); assay: Displacement of [3H]-[…] from PPARgamma (unknown origin) expressed in baculovirus infected Sf9 insect cells upto 30 uM measured after 10 hrs by microbeta scintillation counting analysis; conditions: dose microM <=30, time 10.0 hrs; procedure, shortened: as §1
T4 sequence (whole entry): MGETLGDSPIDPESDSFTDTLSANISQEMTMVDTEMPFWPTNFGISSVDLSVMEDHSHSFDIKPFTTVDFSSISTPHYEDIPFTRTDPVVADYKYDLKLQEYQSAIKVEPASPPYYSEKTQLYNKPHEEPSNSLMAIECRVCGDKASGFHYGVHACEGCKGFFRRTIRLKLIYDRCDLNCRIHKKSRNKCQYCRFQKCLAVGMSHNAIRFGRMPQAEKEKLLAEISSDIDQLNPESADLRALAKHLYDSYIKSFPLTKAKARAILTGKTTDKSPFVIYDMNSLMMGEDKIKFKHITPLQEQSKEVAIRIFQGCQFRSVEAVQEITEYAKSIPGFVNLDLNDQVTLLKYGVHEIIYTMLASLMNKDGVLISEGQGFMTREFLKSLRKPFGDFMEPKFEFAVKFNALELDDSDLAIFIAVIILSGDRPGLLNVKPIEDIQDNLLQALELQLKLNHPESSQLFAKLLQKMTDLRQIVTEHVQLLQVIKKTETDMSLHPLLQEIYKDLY

[11] = biological target: T3, Free fatty acid receptor 1; assay: Agonist activity at human recombinant full-length Prolink-tagged GPR40 fused with EA-tagged beta-arrestin expressed in human HEK293 cells assessed as induction of beta-arrestin recruitment measured after 90 mins by beta-galactosidase based PathHunter assay; assay type: cell-based; procedure, shortened: as §2

Sequence of Free fatty acid receptor 1 (Rattus norvegicus) (Q8K3T4 whole entry, the tested form may be a part): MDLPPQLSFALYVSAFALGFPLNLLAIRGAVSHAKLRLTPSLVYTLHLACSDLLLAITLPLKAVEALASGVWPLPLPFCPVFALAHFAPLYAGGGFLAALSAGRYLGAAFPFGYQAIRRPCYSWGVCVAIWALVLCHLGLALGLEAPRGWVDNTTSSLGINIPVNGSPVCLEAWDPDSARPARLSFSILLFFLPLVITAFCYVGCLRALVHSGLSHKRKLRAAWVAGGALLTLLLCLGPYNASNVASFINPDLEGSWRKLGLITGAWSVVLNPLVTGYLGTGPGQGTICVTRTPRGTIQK
T3 sequence (O14842 whole entry): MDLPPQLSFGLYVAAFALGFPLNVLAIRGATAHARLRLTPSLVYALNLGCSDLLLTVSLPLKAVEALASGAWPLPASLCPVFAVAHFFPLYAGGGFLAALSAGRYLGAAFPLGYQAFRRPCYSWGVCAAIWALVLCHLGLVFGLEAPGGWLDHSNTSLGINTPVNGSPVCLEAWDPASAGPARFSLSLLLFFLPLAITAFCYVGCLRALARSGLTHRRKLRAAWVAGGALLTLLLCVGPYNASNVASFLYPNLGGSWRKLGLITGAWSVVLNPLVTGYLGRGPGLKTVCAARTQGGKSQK
Sequence of Free fatty acid receptor 1 (Mus musculus, UniProt Q76JU9) (Q76JU9 whole entry, the tested form may be a part): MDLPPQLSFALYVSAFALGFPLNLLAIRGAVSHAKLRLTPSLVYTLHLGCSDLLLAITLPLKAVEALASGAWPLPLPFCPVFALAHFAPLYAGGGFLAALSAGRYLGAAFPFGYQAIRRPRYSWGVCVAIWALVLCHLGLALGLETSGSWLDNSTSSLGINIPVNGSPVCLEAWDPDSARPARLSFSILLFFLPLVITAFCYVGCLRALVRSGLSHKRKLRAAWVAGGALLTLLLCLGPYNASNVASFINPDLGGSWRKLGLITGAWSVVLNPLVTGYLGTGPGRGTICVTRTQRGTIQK

| Compound | Activity [1] | ED90 (Mus musculus) [mg/kg] | EC50 ([2]; u2os) [nM] | Activity [3] | TIME [4] [h] | fraction unbound [5] | Emax [6] [%] | pKa [7] | Kd [8] [nM] | Activity ([9]; filed as agonist) | Activity [10] | EC50 [2] [nM] | EC50 [11] [nM] | Activity [9] |
| --- | --- | --- | --- | --- | --- | --- | --- | --- | --- | --- | --- | --- | --- | --- |
| CC#C[C@@H](CC(=O)O)c1ccc(OCc2ccc(CN3CCC4(C=Cc5ccccc54)CC3)cc2)cc1 [LY2881835] | inactive | 0.58 | 0.85 | inactive | 2 | < 0.01 | 124 | 4.1 | 2.5 | Active | inactive |  |  |  |
| O=C(O)C[C@@H](c1ccc(OCc2ccc3nc(-c4ccccc4)nn3c2)cc1)c1ccon1 | inactive | > 100 |  | inactive | 0.367 | < 0.01 | 61 | 1.9 | 37 |  | inactive | 3800 | 600 | inactive |
| CC#C[C@@H](CC(=O)O)c1ccc(OCc2ccc(CN3CCCc4cccc(OC)c43)s2)cc1 |  | 5 |  |  |  | < 0.01 | 121 | 3.4 |  |  |  | 1 | 7 |  |
| CC#C[C@@H](CC(=O)O)c1ccc(OCc2ccc(CN3CCC4(CC3)CN(C)c3ccccc34)cc2)cc1 | inactive | 11.7 |  | inactive | 0.783 | < 0.01 | 126 | 4.3 | 9.5 | Active | inactive | 3.3 | 56 |  |
| CC#C[C@@H](CC(=O)O)c1ccc(OCc2ccc(CN3CCC4(C=Cc5ccccc54)CC3)s2)cc1 | inactive | 3.67 |  | inactive | 0.667 | < 0.01 | 113 | 4.2 | 2 | Active | inactive | 0.46 | 5.3 |  |
| CC#C[C@@H](CC(=O)O)c1ccc(OCc2ccc(CN3CCC4(CCc5ccccc54)CC3)cc2)cc1 | inactive | 22 |  | inactive | 1.1 | < 0.01 | 135 | 4.6 | 2.2 | Active | inactive | 0.88 | 11 |  |
| CC#C[C@@H](CC(=O)O)c1ccc(OCc2ccc(CN3CCC4(CCc5ccccc54)CC3)s2)cc1 | inactive | 5.6 |  | inactive | 1.03 | < 0.01 | 108 | 3.4 | 3.5 | Active | inactive | 1.2 | 7.9 |  |
| O=C(O)CCc1ccc(OCc2ccc(CN3CCC4(C=Cc5ccccc54)CC3)cc2)cc1F | inactive | > 100 |  | inactive | 0.2 | < 0.01 | 114 | 3.9 | 58 |  | inactive | 32 | 340 | inactive |

From ChEMBL document CHEMBL4765234 (J Med Chem, 2016)
